Reference: ChEMBL document CHEMBL4689842, “EUbOPEN Chemogenomics Library wave 1” (2021)
Several values for one entry are separate records, joined by “and”; a condition that tells them apart may be missing. Equal values may be shown once.

Test system: HEK-293T
Experiment: Multiplex assay against HEK293T;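 on Population Tubulin-Different-Phenotype (%): share of the cells with healthy nuclei that show this phenotype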
Format: toxicity, cell-based
Conditions: human, 10 µM, compound concentration 10 uM
How it was run: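 Four dyes were applied at seeding to live cells: Hoechst33342, BioTracker Green Microtubule Cytoskeleton Dye, MitoTracker Red and Annexin V Alexa Fluor 680. Imaging after compound addition used a CQ1 microscope at 37°C and 5% CO2. CellPathfinder machine-learning gating then sorted cells into Hoechst high-intensity objects or normal cells, normal cells into healthy, pyknosed or fragmented nuclei, and pyknosed cells into mitotic or apoptotic, with tubulin, mitochondrial-mass and membrane-permeability phenotypes given as per cents of healthy-nucleus cells.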

`CNCc1ccccc1-c1csc([C@@H](C)Nc2nc(C)nc3cc(OC)c(OC)cc23)c1` [BAY-293] was tested, and the “Population Apoptotic (%)” value (12 h, replicate 1) was 19% and 47%, the “Population Fragmented Nuclei (%)” value (12 h, replicate 1) was 20% and 21% and the “Population Healthy Nuclei (%)” value (12 h, replicate 1) was 45% and 17%. The “Population Hoechst High Intensity Objects (%)” value (12 h, replicate 1) was 16% and 22%, the “Population Membrane Permeable-Phenotype (%)” value (12 h, replicate 1) was 29% and 15% and the “Population Mitochondria Different-Phenotype (%)” value (12 h, replicate 1) was 18% and 54%. For the same compound, the “Population Mitotic Cells (%)” value (12 h, replicate 1) was 80% and 52%, the “Population Normal (%)” value (12 h, replicate 1) was 83% and 77% and the “Population Pyknosed Nuclei (%)” value (12 h, replicate 1) was 34% and 61%. The “Population Tubulin-Different-Phenotype (%)” value (12 h, replicate 1) was 80% and 65%, the “Total Cell Count” value (12 h, replicate 1) was 581 and 619 and the “Population Fragmented Nuclei (%)” value (12 h, replicate 2) was 5% and 2%. For the same compound, the “Population Healthy Nuclei (%)” value (12 h, replicate 2) was 80% and 57%, the “Population Hoechst High Intensity Objects (%)” value (12 h, replicate 2) was 3% and 9% and the “Population Membrane Permeable-Phenotype (%)” value (12 h, replicate 2) was 7%. The “Population Mitotic Cells (%)” value (12 h, replicate 2) was 91% and 65%, the “Population Normal (%)” value (12 h, replicate 2) was 96% and 90% and the “Population Pyknosed Nuclei (%)” value (12 h, replicate 2) was 14% and 40%. The “Population Tubulin-Different-Phenotype (%)” value (12 h, replicate 2) was 95% and 92%, the “Total Cell Count” value (12 h, replicate 2) was 1447 and 918 and the “Population Apoptotic (%)” value (24 h, replicate 1) was 55% and 23%. For the same compound, the “Population Fragmented Nuclei (%)” value (24 h, replicate 1) was 28% and 17%, the “Population Hoechst High Intensity Objects (%)” value (24 h, replicate 1) was 25% and 13% and the “Population Membrane Permeable-Phenotype (%)” value (24 h, replicate 1) was 17% and 36%. The “Population Mitochondria Different-Phenotype (%)” value (24 h, replicate 1) was 45% and 16%, the “Population Mitotic Cells (%)” value (24 h, replicate 1) was 44% and 76% and the “Population Normal (%)” value (24 h, replicate 1) was 74% and 86%. The “Population Tubulin-Different-Phenotype (%)” value (24 h, replicate 1) was 59% and 89%, the “Total Cell Count” value (24 h, replicate 1) was 668 and 627 and the “Population Fragmented Nuclei (%)” value (24 h, replicate 2) was 5% and 15%. For the same compound, the “Population Healthy Nuclei (%)” value (24 h, replicate 2) was 46% and 79%, the “Population Mitotic Cells (%)” value (24 h, replicate 2) was 53% and 94% and the “Population Normal (%)” value (24 h, replicate 2) was 89% and 96%. For the same compound, the “Population Tubulin-Different-Phenotype (%)” value (24 h, replicate 2) was 73% and 82% and the “Total Cell Count” value (24 h, replicate 2) was 918 and 2344.
